Published values gathered from unrelated publications.
Protocols differ between the studies behind these lines.
Target: Serine/threonine-protein kinase 25 (STK25, Homo sapiens, UniProt O00506)

SMILES | effect on | method | concentration | remaining binding
C=CC(=O)N1CCC(C(=O)NCC(=O)N2CCN(c3nc(-c4cnc(N)nc4C(F)F)nc(N4CCOCC4)n3)CC2)CC1 | binding | competition with immobilised ligand | 1 µM | 96%
O=C(NCCCN1CCOCC1)c1ccc(Nc2nccc(-c3cc4ccccc4s3)n2)cc1 | binding | competition with immobilised ligand | 1 µM | 67%
CNC(=O)[C@@H]1CC[C@@H](n2c(-c3ccc4cnccc4c3)nc3ccc(C(=O)NCc4cccc(C(N)=O)c4)cc32)C1 | binding | competition with immobilised ligand | 1 µM | 100%
O=C(NCC1CCOCC1)c1n[nH]cc1NC(=O)c1c(F)cccc1F | binding | competition with immobilised ligand | 1 µM | 95%
CC1=C(C#N)[C@@H](c2ccc3[nH]nc(C)c3c2)C(C#N)=C(c2ccc(Cl)cc2)N1 | cell-free assay | competition with immobilised ligand | 1 µM | 100%
O=C(c1ccc(Nc2ncc(Cl)c(-c3cc4ccccc4s3)n2)cc1)N1CCC(N2CCCC2)CC1 | binding | competition with immobilised ligand | 1 µM | 32%
c1cncc(-c2cccc(Nc3nccc(NC4CCCCC4)n3)c2)c1 | binding | competition with immobilised ligand | 10 µM | 100%
CN(C)c1nccc(-c2cnc3ncccn23)n1 | binding |  | 1 µM | 100%
CN([C@@H]1CCc2c(CC(=O)O)c3cc(S(C)(=O)=O)ccc3n2C1)S(=O)(=O)c1ccc(F)cc1 | cell-free assay | competition with immobilised ligand | 1 µM | 100%
COc1ccnn2ncc(-c3ccnc(N(C)C)n3)c12 | binding |  | 1 µM | 100%
CCCOc1ccc([C@H]2[C@H](C(=O)O)[C@@H](c3ccc4c(c3)OCO4)CN2CC(=O)Nc2c(CC)cccc2CC)cc1 | cell-free assay | competition with immobilised ligand | 1 µM | 100%
N[C@@H]1CCN(c2nccc(-c3cnn4ncccc34)n2)C1 | binding |  | 1 µM | 100%
CCN1CCN(Cc2ccc(C(=O)Nc3ccc(C)c(Oc4ccc5c(c4)CC(=O)N5)c3)cc2C(F)(F)F)CC1 | binding | competition with immobilised ligand | 1 µM | 100%
CC(=O)C1=C(C)N(c2cccc(C(F)(F)F)c2)C(=O)N[C@@H]1c1ccc(C#N)nc1 | cell-free assay | competition with immobilised ligand | 1 µM | 89.9%
CN(c1nccc(-c2cnn3ncccc23)n1)C1CC1 | binding |  | 1 µM | 100%
CCCCN(CCCC)C(=O)CN1C[C@H](c2cc(OC)c3c(c2)OCO3)[C@@H](C(=O)O)[C@@H]1CC(C)(C)CCC | cell-free assay | competition with immobilised ligand | 1 µM | 100%
F[C@@H]1CCN(c2nccc(-c3cnn4ncccc34)n2)C1 | binding |  | 1 µM | 100%
CNC(=O)Nc1ccc2c(c1)CC[C@@]21OC(=O)N(CC(=O)N(Cc2ccc(F)cc2)[C@@H](C)C(F)(F)F)C1=O | cell-free assay | competition with immobilised ligand | 1 µM | 99%
O=C(c1ccc(Nc2nccc(-c3cc4ccccc4s3)n2)cc1)N1CCC(N2CCCC2)CC1 | binding | competition with immobilised ligand | 1 µM | 22%
C[C@H]1CCN(c2nccc(-c3cnn4ncccc34)n2)C1 | binding |  | 1 µM | 100%
